Measured values taken from ChEMBL document CHEMBL1772996, “Bioactive constituents from the roots of Panax japonicus var. major and development of a LC-MS/MS method for distinguishing between natural and artifactual compounds” (J Nat Prod, 2011).
Calls of active or inactive are those of the source. The rule behind the calls is not given here.

What was measured:
[1] = system: Neutrophil; test: Inhibition of fMLP/CB-activated human neutrophil degranulation assessed as inhibition of elastase release using MeO-Suc-Ala-Ala-Pro-Val-p-nitroanilide as a substrate after 5 mins; type: functional, cell-based
How it was run: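 Neutrophils from dextran sedimentation, Ficoll Hypaque centrifugation and hypotonic erythrocyte lysis (>98% viable by trypan blue), held in Ca2+-free HBSS pH 7.4 at 4 °C; 5×10^5/mL cells with 100 μM substrate equilibrated 37 °C 2 min, compound 5 min, then 100 nM FMLP plus 0.5 μg/mL CB; A405 monitored continuously; expressed as % of initial rate in drug-free activated control; mean ± S.E.M., n = 3–4; top concentration 30 μM.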

[2] = system: KB; test: Cytotoxicity against human KB cells assessed as growth inhibition after 3 days by sulforhodamine B assay; type: functional
[3] = system: DU-145; test: Cytotoxicity against human DU145 cells assessed as growth inhibition after 3 days by sulforhodamine B assay; type: functional
[4] = system: A549; test: Cytotoxicity against human A549 cells assessed as growth inhibition after 3 days by sulforhodamine B assay; type: functional, cell-based
[5] = system: HCT-8; test: Cytotoxicity against human HCT8 cells assessed as growth inhibition after 3 days by sulforhodamine B assay; type: functional, cell-based
[6] = system: Neutrophil; test: Inhibition of superoxide anion generation in human neutrophils in response to fMLP/CB
[7] = system: Neutrophil; test: Inhibition of fMLP/CB-stimulated superoxide anion generation in human neutrophils; type: functional, cell-based
How it was run: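 Isolated human neutrophils (dextran sedimentation, Ficoll Hypaque, hypotonic lysis; >98% viable) with 0.5 mg/mL ferricytochrome c and 1 mM Ca2+, 37 °C 2 min, compound 5 min; CB 1 μg/mL 3 min, then 100 nM FMLP 10 min; SOD-inhibitable cytochrome c reduction followed continuously at 550 nm with stirring; mean ± S.E.M., n = 3–4; top concentration 30 μM.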

[8] = Inhibition of yeast alpha-glucosidase assessed as p-nitrophenol release after 20 mins by microplate spectrophotometer; design: species or system Saccharomyces cerevisiae

COC(=O)[C@H]1O[C@@H](O[C@H]2CC[C@]3(C)[C@H]4CC=C5[C@@H]6CC(C)(C)CC[C@]6(C(=O)O[C@@H]6O[C@H](CO)[C@@H](O)[C@H](O)[C@H]6O)CC[C@@]5(C)[C@]4(C)CC[C@H]3C2(C)C)[C@H](O)[C@@H](O)[C@@H]1O
IC50 [1]: 1.97 µM
growth inhibition (GI) [2]: inactive
growth inhibition (GI) [3]: inactive
growth inhibition (GI) [4]: inactive
growth inhibition (GI) [5]: inactive
IC50 [6]: 13.6 µM

CC1(C)CC[C@]2(C(=O)O[C@@H]3O[C@H](CO)[C@@H](O)[C@H](O)[C@H]3O)CC[C@]3(C)C(=CC[C@@H]4[C@@]5(C)CC[C@H](O[C@@H]6O[C@H](C(=O)O[C@@H]7O[C@H](CO)[C@@H](O)[C@H](O)[C@H]7O)[C@@H](O[C@@H]7O[C@@H](CO)[C@H](O)[C@H]7O)[C@H](O)[C@H]6O)C(C)(C)[C@@H]5CC[C@]43C)[C@@H]2C1
IC50 [7]: 1.56 µM
IC50 [1]: 1.87 µM
growth inhibition (GI) [2]: inactive
growth inhibition (GI) [3]: inactive
growth inhibition (GI) [4]: inactive
growth inhibition (GI) [5]: inactive

CCCCOC(=O)[C@H]1O[C@@H](O[C@H]2CC[C@]3(C)[C@H]4CC=C5[C@@H]6CC(C)(C)CC[C@]6(C(=O)O[C@@H]6O[C@H](CO)[C@@H](O)[C@H](O)[C@H]6O)CC[C@@]5(C)[C@]4(C)CC[C@H]3C2(C)C)[C@H](O)[C@@H](O)[C@@H]1O
IC50 [7]: 3.73 µM
IC50 [1]: 7.28 µM
growth inhibition (GI) [2]: inactive
growth inhibition (GI) [3]: inactive
growth inhibition (GI) [4]: inactive
growth inhibition (GI) [5]: inactive

C[C@H]1O[C@H](O[C@H]2[C@H](O)[C@@H](O)[C@@H](O[C@H]3[C@H](O)[C@@H](O)C(O)O[C@@H]3CO)O[C@@H]2CO)[C@H](O)[C@@H](O)[C@@H]1N[C@H]1C=C(CO)[C@@H](O)[C@H](O)[C@H]1O (some centres undefined) [ACARBOSE]
IC50 [8]: 678 µM

CC1(C)CC[C@]2(C(=O)O[C@@H]3O[C@H](CO)[C@@H](O)[C@H](O)[C@H]3O)CC[C@]3(C)C(=CC[C@@H]4[C@@]5(C)CC[C@H](O[C@@H]6O[C@H](C(=O)O)[C@@H](O)[C@H](O)[C@H]6O)C(C)(C)[C@@H]5CC[C@]43C)[C@@H]2C1 [CHIKUSETSUSAPONIN IVA]
IC50 [7]: 2.88 µM
IC50 [1]: 4.76 µM
growth inhibition (GI) [2]: inactive
growth inhibition (GI) [3]: inactive
growth inhibition (GI) [4]: inactive
growth inhibition (GI) [5]: inactive

CC1(C)CC[C@]2(C(=O)O)CC[C@]3(C)C(=CC[C@@H]4[C@@]5(C)CC[C@H](O)C(C)(C)[C@@H]5CC[C@]43C)[C@@H]2C1 [OLEANOLIC_ACID]
IC50 [7]: 1.37 µM
IC50 [1]: 0.75 µM
growth inhibition (GI) [2]: inactive
growth inhibition (GI) [3]: inactive
growth inhibition (GI) [4]: inactive
growth inhibition (GI) [5]: inactive

COC(=O)[C@H]1O[C@@H](O[C@H]2CC[C@]3(C)[C@H]4CC=C5[C@@H]6CC(C)(C)CC[C@]6(C(=O)O[C@@H]6O[C@H](CO)[C@@H](O)[C@H](O)[C@H]6O)CC[C@@]5(C)[C@]4(C)CC[C@H]3C2(C)C)[C@H](O[C@H]2OC[C@@H](O)[C@H](O)[C@H]2O)[C@@H](O)[C@@H]1O [PSEUDOGINSENOSIDE RT1 METHYL ESTER]
IC50 [7]: 5.26 µM
IC50 [1]: 7.75 µM
growth inhibition (GI) [2]: inactive
growth inhibition (GI) [3]: inactive
growth inhibition (GI) [4]: inactive
growth inhibition (GI) [5]: inactive

CC1(C)CC[C@]2(C(=O)O[C@@H]3O[C@H](CO)[C@@H](O)[C@H](O)[C@H]3O)CC[C@]3(C)C(=CC[C@@H]4[C@@]5(C)CC[C@H](O[C@@H]6O[C@H](C(=O)O)[C@@H](O)[C@H](O)[C@H]6O[C@H]6OC[C@@H](O)[C@H](O)[C@H]6O)C(C)(C)[C@@H]5CC[C@]43C)[C@@H]2C1 [PSEUDOGINSENOSIDE RT1]
IC50 [7]: 19.4 µM
IC50 [1]: 44.5 µM
growth inhibition (GI) [2]: inactive
growth inhibition (GI) [3]: inactive
growth inhibition (GI) [4]: inactive
growth inhibition (GI) [5]: inactive

CCCCOC(=O)[C@H]1O[C@@H](O[C@H]2CC[C@]3(C)[C@H]4CC=C5[C@@H]6CC(C)(C)CC[C@]6(C(=O)O[C@@H]6O[C@H](CO)[C@@H](O)[C@H](O)[C@H]6O)CC[C@@]5(C)[C@]4(C)CC[C@H]3C2(C)C)[C@H](O)[C@@H](O)[C@@H]1O[C@@H]1O[C@@H](CO)[C@H](O)[C@H]1O [TAIBAIENOSIDE I]
IC50 [7]: 2.24 µM
IC50 [1]: 1.36 µM
growth inhibition (GI) [2]: inactive
growth inhibition (GI) [3]: inactive
growth inhibition (GI) [4]: inactive
growth inhibition (GI) [5]: inactive
